According to ChEMBL document CHEMBL4330056, “Synthesis and Cytotoxic and Antiviral Profiling of Pyrrolo- and Furo-Fused 7-Deazapurine Ribonucleosides” (J Med Chem, 2018):
Active and inactive are the calls of the source. The rule behind the calls is not given here.

What was measured:
Influenza A virus = experiment: Antiviral activity against Influenza A virus (A/Mexico/4108/2009(H1N1)) infected in MDCK cells assessed as inhibited virus-induced cytopathic effect incubated for 2 days by XTT assay; format: functional, organism-based
HL-60 = experiment: Antiproliferative activity against human HL60 cells after 72 hrs by XTT assay; format: functional, cell-based; conditions: HL-60, 72 h
U2OS = experiment: Antiproliferative activity against human U2OS cells after 3 days by MTS assay; format: functional, cell-based; conditions: 72 h
A549 = experiment: Antiproliferative activity against human A549 cells after 3 days by MTS assay; format: functional, cell-based; conditions: A549, 72 h
CCRF-CEM [1] = experiment: Induction of cell cycle arrest in human CCRF-CEM cells assessed as accumulation at G0/G1 phase at IC50 concentration after 24 hrs by propidium iodide-staining based flow cytometry (reference value: 39.70%); format: functional
Human alphaherpesvirus 1 = experiment: Antiviral activity against human herpesvirus 1 HF infected in African green monkey Vero cells assessed as inhibited virus-induced cytopathic effect incubated for 3 days by XTT assay; format: functional, organism-based
[2] = Antiproliferative activity against human K562-TAX cells after 3 days by MTS assay; format: functional, cell-based; conditions: 72 h
CCRF-CEM [3] = experiment: Antiproliferative activity against human CCRF-CEM cells after 3 days by MTS assay; format: functional, cell-based; conditions: 72 h
CCRF-CEM [4] = experiment: Induction of cell cycle arrest in human CCRF-CEM cells assessed as accumulation at subG1 phase at 5 times IC50 concentration after 24 hrs by propidium iodide-staining based flow cytometry (reference value: 3.45%); format: functional
CCRF-CEM [5] = experiment: Induction of cell cycle arrest in human CCRF-CEM cells assessed as accumulation at G2/M phase at 5 times IC50 concentration after 24 hrs by propidium iodide-staining based flow cytometry (reference value: 19.22%); format: functional
MRC5 = experiment: Antiproliferative activity against human MRC5 cells after 3 days by MTS assay; conditions: MRC5, 72 h
BJ = experiment: Antiproliferative activity against human BJ cells after 3 days by MTS assay; conditions: 72 h
CCRF-CEM [6] = experiment: Induction of cell cycle arrest in human CCRF-CEM cells assessed as accumulation at S phase at 5 times IC50 concentration after 24 hrs by propidium iodide-staining based flow cytometry (reference value: 41.08%); format: functional
Adenosine kinase [7] = target: T1, Adenosine kinase (Homo sapiens, UniProt P55263); experiment: Inhibition of recombinant human ADK using [3H]-adenosine as substrate after 20 mins by TLC scanner-based analysis relative to control
Summary of the method: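 ADK inhibition: 50 μM adenosine substrate with 10 μM test compound and 97 ng enzyme, 20 min at 37 °C.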

CCRF-CEM [8] = experiment: Induction of cell cycle arrest in human CCRF-CEM cells assessed as accumulation at G2/M phase at IC50 concentration after 24 hrs by propidium iodide-staining based flow cytometry (reference value: 19.22%); format: functional
CCRF-CEM [9] = experiment: Inhibition of DNA synthesis in human CCRF-CEM cells assessed as DNA synthesis level at 5 times IC50 concentration after 24 hrs by BrdU incorporation assay (reference value: 43.39%); format: functional; set-up: scale not given: the % may be the effect or the level left
CCRF-CEM [10] = experiment: Inhibition of DNA synthesis in human CCRF-CEM cells assessed as DNA synthesis level at IC50 concentration after 24 hrs by BrdU incorporation assay (reference value: 43.39%); format: functional; set-up: scale not given: the % may be the effect or the level left
CCRF-CEM [11] = experiment: Inhibition of mitosis in human CCRF-CEM cells assessed Ser10 H3 phosphorylation positive cells at IC50 concentration after 24 hrs by flow cytometry relative to total cell population (reference value: 1.36%); format: functional; set-up: scale not given: the % may be the effect or the level left
HCT-116 [12] = experiment: Antiproliferative activity against p53 gene knocked out human HCT116 cells after 3 days by MTS assay; format: functional, cell-based; conditions: HCT-116, 72 h
Hepatitis C virus [13] = experiment: Antiviral activity against Hepatitis C virus genotype 2a infected in human Huh-luc replicon cells after 3 days by luciferase assay; format: functional, organism-based, Hepacivirus hominis; conditions: subtype 2a, 72 h
CCRF-CEM [14] = experiment: Induction of cell cycle arrest in human CCRF-CEM cells assessed as accumulation at S phase at IC50 concentration after 24 hrs by propidium iodide-staining based flow cytometry (reference value: 41.08%); format: functional
HepG2 = experiment: Antiproliferative activity against human HepG2 cells after 72 hrs by XTT assay; format: functional, cell-based; conditions: HepG2, 72 h
CCRF-CEM [15] = experiment: Inhibition of RNA synthesis in human CCRF-CEM cells assessed as RNA synthesis level at IC50 concentration after 24 hrs by BrU incorporation assay (reference value: 49.89%); format: functional; set-up: scale not given: the % may be the effect or the level left
[16] = Antiproliferative activity against human CEM-DNR-bulk cells after 3 days by MTS assay; conditions: 72 h
dengue virus type 2 = experiment: Antiviral activity against Dengue virus 2 Thailand/16681/84 infected in African green monkey Vero cells assessed as inhibition of virus replication incubated for 3 days by fluorescence microscopy; format: functional, organism-based
Coxsackievirus B3 = experiment: Antiviral activity against Human coxsackie B3 Nancy infected in human HeLa cells assessed as inhibited virus-induced cytopathic effect incubated for 2 days by XTT assay; format: functional, organism-based
CCRF-CEM [17] = experiment: Inhibition of RNA synthesis in human CCRF-CEM cells assessed as RNA synthesis level at 5 times IC50 concentration after 24 hrs by BrU incorporation assay (reference value: 49.89%); format: functional; set-up: scale not given: the % may be the effect or the level left
CCRF-CEM [18] = experiment: Inhibition of mitosis in human CCRF-CEM cells assessed Ser10 H3 phosphorylation positive cells at 5 times IC50 concentration after 24 hrs by flow cytometry relative to total cell population (reference value: 1.36%); format: functional; set-up: scale not given: the % may be the effect or the level left
HCT-116 [19] = experiment: Antiproliferative activity against human HCT116 cells after 3 days by MTS assay; format: functional, cell-based; conditions: HCT-116, 72 h
HeLa S3 = experiment: Antiproliferative activity against human HeLaS3 cells after 72 hrs by XTT assay; format: functional, cell-based; conditions: HeLa S3, 72 h
CCRF-CEM [20] = experiment: Induction of cell cycle arrest in human CCRF-CEM cells assessed as accumulation at subG1 phase at IC50 concentration after 24 hrs by propidium iodide-staining based flow cytometry (reference value: 3.45%); format: functional
Adenosine kinase [21] = target: T1, Adenosine kinase; experiment: Substrate activity at recombinant human ADK assessed as compound phosphorylation at 50 uM after 20 mins in presence of [3H]-adenosine by UPLC; format: ADME
Hepatitis C virus [22] = experiment: Antiviral activity against Hepatitis C virus genotype 1b infected in human Huh-luc replicon cells after 3 days by luciferase assay; format: functional, organism-based, Hepacivirus hominis; conditions: subtype 1b, 72 h
[23] = Cytotoxicity against human Hep2 cells assessed as reduction in cell viability after 3 days by CellTiter-Glo assay; format: cell-based; conditions: HEp-2 cells
CCRF-CEM [24] = experiment: Induction of cell cycle arrest in human CCRF-CEM cells assessed as accumulation at G0/G1 phase at 5 times IC50 concentration after 24 hrs by propidium iodide-staining based flow cytometry (reference value: 39.70%); format: functional
Human orthopneumovirus = experiment: Antiviral activity against Human respiratory syncytial virus A2 infected in Hep2 cells assessed as reduction in virus-induced cytopathic effect incubated for 4 days by CellTiter-Glo viability reagent based assay; format: functional, organism-based
K562 = experiment: Antiproliferative activity against human K562 cells after 3 days by MTS assay; format: functional, cell-based; conditions: K562, 72 h

T1 sequence (P55263 whole entry): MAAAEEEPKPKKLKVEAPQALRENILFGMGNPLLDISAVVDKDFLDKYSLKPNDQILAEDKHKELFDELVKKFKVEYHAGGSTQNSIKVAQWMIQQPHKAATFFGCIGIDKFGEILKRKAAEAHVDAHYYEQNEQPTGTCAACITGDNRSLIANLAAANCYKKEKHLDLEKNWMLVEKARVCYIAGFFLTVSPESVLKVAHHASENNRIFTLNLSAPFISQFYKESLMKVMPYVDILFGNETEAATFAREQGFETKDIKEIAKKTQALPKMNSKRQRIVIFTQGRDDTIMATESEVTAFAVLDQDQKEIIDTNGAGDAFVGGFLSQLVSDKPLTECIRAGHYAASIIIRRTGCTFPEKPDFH

SMILES: COc1ncnc2c1c1c(ccn1C)n2[C@@H]1O[C@H](CO)[C@@H](O)[C@H]1O
- Activity (Influenza A virus): inactive
- IC50 (HL-60): 1440 nM
- IC50 (U2OS): 1300 nM
- IC50 (A549): > 50000 nM
- Activity (CCRF-CEM [1]): 37.73%
- Activity (Human alphaherpesvirus 1): inactive
- IC50 [2]: > 50000 nM
- IC50 (CCRF-CEM [3]): 440 nM
- Activity (CCRF-CEM [4]): 13.86%
- Activity (CCRF-CEM [5]): 15.4%
- IC50 (MRC5): 50000 nM
- IC50 (BJ): 4500 nM
- Activity (CCRF-CEM [6]): 36.98%
- IC50 (Adenosine kinase [7]): > 10000 nM
- Activity (CCRF-CEM [8]): 17.2%
- Activity (CCRF-CEM [9]): 12.29%
- Activity (CCRF-CEM [10]): 31.44%
- Activity (CCRF-CEM [11]): 1.48%
- IC50 (HCT-116 [12]): 620 nM
- EC50 (Hepatitis C virus [13]): 280 nM
- Activity (CCRF-CEM [14]): 45.08%
- IC50 (HepG2): 2590 nM
- Activity (CCRF-CEM [15]): 31.19%
- IC50 [16]: > 50000 nM
- Activity (dengue virus type 2): inactive
- Activity (Coxsackievirus B3): inactive
- Activity (CCRF-CEM [17]): 28.3%
- Activity (CCRF-CEM [18]): 1.5%
- IC50 (HCT-116 [19]): 360 nM
- IC50 (HeLa S3): 1530 nM
- Activity (CCRF-CEM [20]): 3.68%
- Activity (Adenosine kinase [21]): 47%
- EC50 (Hepatitis C virus [22]): 90 nM
- CC50 at 72 h [23]: > 44400 nM
- Activity (CCRF-CEM [24]): 47.62%
- Activity (Human orthopneumovirus): inactive
- IC50 (K562): 510 nM
